Calls of active or inactive are those of the source.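 The calls were made as follows, unless noted: active = duplicate-averaged activation above buffer control mean plus 5 SD of those controls; inactive = the rest.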
What was measured:
[1] = nonspecific flux increase, KCNQ1-free cells – parental CHO cells, counter-screen for KCNQ1 potentiator project (AID 493006); details: parental CHO-K1 cells, FluxOR thallium flux, at 10 µM; hits give high values
Outline: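 Assay system: parental CHO-K1 cells lacking KCNQ1, loaded with FluxOR thallium dye; timing: dye 90 min RT, compound 20 min RT; signal: kinetic thallium-flux fluorescence; repeats: duplicate wells per compound, percent values averaged; benchmarks: buffer and R-L3 controls; reagent: Potassium/thallium depolarization pulse; read-out: fluorescence change ratio scaled 0% buffer, 100% R-L3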

[2] = target: Potassium voltage-gated channel subfamily KQT member 1 (Homo sapiens) (UniProt P51787); test: enhancement of KCNQ1 channel thallium flux – FluxOR thallium flux, CHO cells, duplicates, confirmation (AID 493007;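 active = potentiation averaged over duplicate wells exceeding buffer-only control mean by more than 3 SD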;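 as to outcome: cells depolarized by a potassium plus thallium sulfate stimulus after compound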); details: KCNQ1 cell line, FluxOR thallium flux fluorescence, at 10 µM; hits give high values, % of reference activator effect, buffer zero
Chain of Potassium voltage-gated channel subfamily KQT member 1 (Homo sapiens) (P51787 whole entry, looked up): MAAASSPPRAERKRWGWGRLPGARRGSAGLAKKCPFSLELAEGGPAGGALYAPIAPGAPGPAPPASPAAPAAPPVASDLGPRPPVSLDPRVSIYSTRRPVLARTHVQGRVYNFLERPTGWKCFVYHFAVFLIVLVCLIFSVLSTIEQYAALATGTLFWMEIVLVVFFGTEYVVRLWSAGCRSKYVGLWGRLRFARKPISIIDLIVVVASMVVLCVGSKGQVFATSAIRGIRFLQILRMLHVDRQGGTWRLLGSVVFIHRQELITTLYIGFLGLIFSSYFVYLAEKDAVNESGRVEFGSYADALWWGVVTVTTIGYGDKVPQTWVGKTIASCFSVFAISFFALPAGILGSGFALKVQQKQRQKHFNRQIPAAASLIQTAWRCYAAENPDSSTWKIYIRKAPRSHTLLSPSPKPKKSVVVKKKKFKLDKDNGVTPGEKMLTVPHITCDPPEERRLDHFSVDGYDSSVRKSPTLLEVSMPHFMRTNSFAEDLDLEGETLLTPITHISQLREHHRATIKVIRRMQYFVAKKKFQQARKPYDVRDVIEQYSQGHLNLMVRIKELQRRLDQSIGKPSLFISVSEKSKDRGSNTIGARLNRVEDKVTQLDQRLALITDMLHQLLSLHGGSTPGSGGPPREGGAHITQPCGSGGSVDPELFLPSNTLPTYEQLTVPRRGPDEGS
Outline: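 material = CHO cells stably expressing the KCNQ1 potassium channel | repeats = duplicate wells per compound | measure = percent activation between buffer and R-L3 responses | signal = FluxOR thallium-flux fluorescence, kinetic read | schedule = FluxOR dye loading 90 min, compound exposure 20 min, room temperature | control set = buffer and R-L3 controls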

[3] = target: Potassium voltage-gated channel subfamily KQT member 2 (Rattus norvegicus) (UniProt O88943); test: KCNQ2 thallium flux enhancement – KCNQ2-CHO-K1 cells, selectivity assay for KCNQ1 potentiator project (AID 493009;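 active = mean duplicate potentiation above the buffer control mean plus 5 SD of buffer wells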;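 also: assay conditions were tuned for KCNQ1 rather than KCNQ2 modulators; signal is max minus min fluorescence divided by baseline after thallium stimulus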); details: FluxOR thallium flux fluorescence, at 10 µM; hits give high values, scaled: buffer 0, activator control 100
Chain of Potassium voltage-gated channel subfamily KQT member 2 (Rattus norvegicus) (O88943 whole entry, looked up): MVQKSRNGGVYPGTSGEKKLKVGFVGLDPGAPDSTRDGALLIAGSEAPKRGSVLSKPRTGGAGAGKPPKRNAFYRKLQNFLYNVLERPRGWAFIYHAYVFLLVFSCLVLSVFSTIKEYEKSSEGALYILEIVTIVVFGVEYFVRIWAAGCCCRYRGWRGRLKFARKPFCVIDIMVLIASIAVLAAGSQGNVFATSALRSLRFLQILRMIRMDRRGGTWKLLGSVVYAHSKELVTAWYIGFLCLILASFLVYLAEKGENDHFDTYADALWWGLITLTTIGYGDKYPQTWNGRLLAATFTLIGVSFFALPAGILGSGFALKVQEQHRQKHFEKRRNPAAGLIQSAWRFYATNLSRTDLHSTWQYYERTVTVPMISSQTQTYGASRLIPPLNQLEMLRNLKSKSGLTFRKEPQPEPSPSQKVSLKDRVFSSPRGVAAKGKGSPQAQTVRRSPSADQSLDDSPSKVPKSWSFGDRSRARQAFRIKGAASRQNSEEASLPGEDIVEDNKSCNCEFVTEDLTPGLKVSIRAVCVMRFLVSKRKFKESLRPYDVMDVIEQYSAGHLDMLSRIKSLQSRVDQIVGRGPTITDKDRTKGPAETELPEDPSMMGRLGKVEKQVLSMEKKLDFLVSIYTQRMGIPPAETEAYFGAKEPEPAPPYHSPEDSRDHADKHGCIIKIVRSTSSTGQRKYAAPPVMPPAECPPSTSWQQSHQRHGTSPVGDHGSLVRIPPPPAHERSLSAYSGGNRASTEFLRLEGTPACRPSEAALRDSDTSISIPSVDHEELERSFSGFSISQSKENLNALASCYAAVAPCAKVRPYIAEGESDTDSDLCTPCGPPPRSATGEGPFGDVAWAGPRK

[4] = target: Potassium voltage-gated channel subfamily KQT member 1 (Homo sapiens) (UniProt P51787); test: KCNQ1 activators by electrophysiology – IonWorks patch clamp, KCNQ1-CHO cells, orthogonal assay for KCNQ1 potentiator project, confirmation (AID 493184;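 active = current rise at least 3 SD above the untreated control mean in each of two repeat wells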); details: automated patch clamp current, at 10 µM; hits give high values
Outline: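 Assay system – CHO cells carrying KCNQ1 · Medium – pH 7.4 external bath · Probe or stimulus – depolarizing pulse to +40 mV from -90 mV · Compound dosing – one dose, 10 µM final · Measured by – automated perforated-patch electrophysiology · Measure – % potentiation of steady-state current relative to pre-compound · Repeats – two replicates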

[5] = target: Potassium voltage-gated channel subfamily E member 1 (Homo sapiens) + Potassium voltage-gated channel subfamily KQT member 1 (Homo sapiens) (UniProt P15382+P51787); test: KCNQ1-E1 channel activation – thallium flux, CHO-K1 KCNQ1/E1 cells, selectivity assay for KCNQ1 potentiator project, confirmation (AID 493186;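 active = mean duplicate activation above the buffer control mean plus 5 SD of those controls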); details: FluxOR thallium flux, at 10 µM; hits give high values
Chain of Potassium voltage-gated channel subfamily E member 1 (Homo sapiens) + Potassium voltage-gated channel subfamily KQT member 1 (Homo sapiens) (P51787 whole entry, looked up): as the sequence (P51787 whole entry, looked up) above
Outline: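 Assay system: CHO-K1 cells with KCNQ1/E1 | Dosing: Single compound concentration per well | Incubation: Dye 90 min, compound 20 min, room temperature | Measured by: FluxOR Tl+ flux fluorescence, kinetic read | Controls: Buffer low control, R-L3 high control | Replicates: Duplicate wells per compound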

COc1ccc(C(=O)/C=C/C(=O)N(CC(=O)NC2CCCCC2)Cc2cccs2)c(O)c1
inactive: outcome [1] | outcome [2] | outcome [3] | outcome [4] | outcome [5]

CCOC(=O)c1c(C)[nH]sc1=S
active: potentiation [2] 18%
inactive: outcome [1] | outcome [3] | outcome [4] | outcome [5]

C/C(=N\Nc1cccc2cccnc12)c1ccc[nH]1
inactive: outcome [1] | outcome [3] | outcome [4] | outcome [5]
active: potentiation [2] 30%

CCc1cc(C(=O)N2CCN(c3ccccn3)CC2)sc1C
inactive: outcome [1] | outcome [2] | outcome [3] | outcome [4] | outcome [5]

O=C(CSc1nnc(-c2ccco2)o1)Nc1cccc([N+](=O)[O-])c1
inactive: outcome [1] | outcome [2] | outcome [3] | outcome [4] | outcome [5]

COc1ccc(OC)c(NC(=S)N2CCC(C(O)(c3ccccc3)c3ccccc3)CC2)c1
inactive: outcome [1] | outcome [4] | outcome [5]
active: potentiation [2] 43% | potentiation [3] 174%

CCOc1cc(CN2CCOCC2)cc(C(C)=O)c1
inactive: outcome [1] | outcome [3] | outcome [4] | outcome [5]
active: potentiation [2] 23.5%

Cc1cc(NC(=O)CSCC(=O)OC(C)C(=O)N(C)Cc2ccccc2)no1 (stereo not given)
inactive: outcome [1] | outcome [3] | outcome [4] | outcome [5]
active: potentiation [2] 28%

Cc1ccccc1CS(=O)(=O)c1nnc([C@H](Cc2ccccc2)NC(=O)OC(C)(C)C)o1
inactive: outcome [1] | outcome [3] | outcome [4] | outcome [5]
active: potentiation [2] 22.5%

CC(C1CC2CCC1C2)n1c(-c2ccco2)n[nH]c1=S (stereo not given)
inactive: outcome [1] | outcome [2] | outcome [3] | outcome [4] | outcome [5]

Cc1ccc(NC2=C(Cl)C(=O)OC2OC(=O)c2ccc(C)cc2)cc1 (stereo not given)
inactive: outcome [1] | outcome [2] | outcome [3] | outcome [4] | outcome [5]

O=C(NCC1CCCO1)c1cccc(Oc2ccccc2)c1 (stereo not given)
inactive: outcome [1] | outcome [2] | outcome [3] | outcome [4] | outcome [5]

Cc1ccc(-c2csc(NC(=O)Cc3ccc(F)cc3)n2)o1
inactive: outcome [1] | outcome [2] | outcome [3] | outcome [4] | outcome [5]

S=c1[nH]c(-c2ccccc2)cn1/N=C/c1ccc(Br)cc1
inactive: outcome [1] | outcome [2] | outcome [3] | outcome [4] | outcome [5]

CC1=NOC(=O)/C1=C\c1ccc(-c2ccc(Br)cc2)o1
inactive: outcome [1] | outcome [2] | outcome [3] | outcome [4] | outcome [5]

CCOC(=O)c1ccc(N2C(=O)C3ON(c4ccccc4)C(c4ccco4)C3C2=O)cc1 (stereo not given)
inactive: outcome [1] | outcome [2] | outcome [3] | outcome [4] | outcome [5]

CC(C)(C)NCC(O)CON=C1c2ccccc2-c2ccccc21 (stereo not given)
inactive: outcome [1] | outcome [2] | outcome [3] | outcome [4]
active: activation [5] 15.2%

COc1ccc(-c2csc(N(CCCN(C)C)C(=O)c3ccccc3F)n2)cc1
inactive: outcome [1] | outcome [2] | outcome [3] | outcome [4] | outcome [5]

O=C(Nc1nnc(-c2ccccc2)o1)c1ccc(Cl)cc1
active: potentiation [2] 24% | activation [5] 23.9%
inactive: outcome [1] | outcome [3] | outcome [4]

Cc1c(-c2nc(-c3ccncc3)no2)cccc1[N+](=O)[O-]
inactive: outcome [1] | outcome [3] | outcome [4] | outcome [5]
active: potentiation [2] 20%

O=c1c2cc(F)ccc2[nH]c(=S)n1Cc1ccc(F)cc1
inactive: outcome [1] | outcome [2] | outcome [3] | outcome [4] | outcome [5]

S=c1[nH]nc(C2CCCCC2)n1/N=C/c1cccc(Cl)c1Cl
active: potentiation [2] 41%
inactive: outcome [1] | outcome [3] | outcome [4] | outcome [5]

COCCCN1C(=O)C(=O)/C(=C(/O)c2ccc(C)cc2)C1c1ccccc1 (stereo not given)
inactive: outcome [1] | outcome [2] | outcome [3] | outcome [4] | outcome [5]

CCN1CCN(C(c2ccccn2)c2c(NC(=O)c3ccccc3)sc(C)c2C)CC1 (stereo not given)
inactive: outcome [1] | outcome [2] | outcome [3] | outcome [4] | outcome [5]

CCNc1nc(NCC)nc(C(=O)OCCO)n1
inactive: outcome [1] | outcome [2] | outcome [3] | outcome [4] | outcome [5]

O=C(NC(=S)NCCC1=CCCCC1)c1ccccc1Br
active: potentiation [2] 47% | potentiation [3] 186%
inactive: outcome [1] | outcome [4] | outcome [5]

COc1ccccc1C(=O)NNC(=O)c1nn(Cc2ccccc2)c(=O)c2ccccc12
inactive: outcome [1] | outcome [2] | outcome [3] | outcome [4] | outcome [5]

CN1CCN(Cc2ccc(Sc3ccc(Cl)cc3)c([N+](=O)[O-])c2)CC1
active: potentiation [2] 17.5%
inactive: outcome [1] | outcome [3] | outcome [4] | outcome [5]

O=C(NCCCN1CCCC1)c1ccc2c(c1)N(Cc1ccccc1)CCS2
inactive: outcome [1] | outcome [2] | outcome [3] | outcome [4] | outcome [5]

COC1(c2ccccc2)NC(=S)NN=C1c1ccccc1 (stereo not given)
inactive: outcome [1] | outcome [2] | outcome [3] | outcome [4] | outcome [5]

— PubChem BioAssay
